# Bioassay records: PubChem, several laboratories
# Hits are enriched below; roughly 2.4% of the tested compounds scored in any of these assays.
# PRMT1 FP inh – PRMT1 methyltransferase inhibitors, primary screen, biochemical, fluorescence polarization; recombinant PRMT1, activity-based probe fluorescence polarization; inhibition, % at 2.79 µM; hit rate 1.3% among 370,000; AID 652257, 2013;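 active means inhibition above about 21% made by adding two undisclosed values, limit read from the data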
# GASC-1 inh – inhibitors of GASC-1 histone demethylase, primary screen, biochemical, fluorescence, DELFIA europium. Lysine-specific demethylase 4C (Homo sapiens), Q9H3R0. GST-JMJD2C(1-420) H3K9me3 demethylation. inhibition, % at 2.35 µM. hit rate 0.069% among 330,000;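 active means more than half of a compound's replicate wells show inhibition beyond 50%, single wells judged on their own value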;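 further: signal counts dimethyl H3K9 product captured on neutravidin plate; 0% = median of DMSO wells and 100% = 0.3 times that DMSO median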
# HTRA1 inh – HTRA1 serine protease inhibitors, primary screen, biochemical, fluorescence polarization, HTS | Q92743 | recombinant HTRA1, FP-rhodamine activity-based probe | inhibition, % at 5.96 µM | hit rate 0.5% among 340,000 | AID 504803, 2011; in the data active means inhibition above about 36%;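 further: 0% = enzyme with DMSO and 100% = wells lacking enzyme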
# Target sequence (Q92743 whole entry, looked up): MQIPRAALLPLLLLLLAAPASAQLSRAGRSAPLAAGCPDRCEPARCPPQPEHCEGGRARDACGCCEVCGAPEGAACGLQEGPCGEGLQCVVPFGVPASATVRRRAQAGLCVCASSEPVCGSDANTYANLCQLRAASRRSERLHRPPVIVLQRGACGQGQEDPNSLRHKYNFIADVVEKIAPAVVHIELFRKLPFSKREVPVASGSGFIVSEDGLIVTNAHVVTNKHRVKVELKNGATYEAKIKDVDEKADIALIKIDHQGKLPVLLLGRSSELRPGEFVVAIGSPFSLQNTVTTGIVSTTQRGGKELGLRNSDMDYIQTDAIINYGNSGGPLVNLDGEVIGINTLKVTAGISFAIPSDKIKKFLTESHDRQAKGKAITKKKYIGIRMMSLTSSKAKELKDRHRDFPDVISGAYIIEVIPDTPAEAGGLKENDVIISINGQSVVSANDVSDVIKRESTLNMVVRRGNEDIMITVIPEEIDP
# mABHD4 FP – ABHD4 inhibitors, primary screen, biochemical, fluorescence polarization, mouse. hit rate 0.54% among 370,000. inhibition, % at 8.92 µM. purified mABHD4, FP-Rh probe fluorescence polarization. (Lyso)-N-acylphosphatidylethanolamine lipase (Mus musculus), Q8VD66;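 active means inhibition exceeding the mean over every tested compound plus 3 SD, cut at about 30% in these data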;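 further: 0% = plate median of compound wells and 100% = S159A mutant with DMSO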
#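 Assay system: wild-type mouse ABHD4 protein; compound: single nominal dose of 8.92 µM, 0.89% DMSO final; schedule: 45 min + 60 min at 25 °C; measured by: FP readout, ex 525 nm / em 598 nm; evaluation: % inhibition of FP-Rh probe binding versus controls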
# SIAE inh – human SIAE inhibitors, primary screen, biochemical, fluorescence polarization, FP-Rh probe, 1536-well HTS | inhibition, % at 9.66 µM | SIAE FP-Rh probe binding | hit rate 0.69% among 370,000;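 active means inhibition above a cutoff: mean of compounds within the control limits plus 3 SD of those, cut at about 17% in these data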;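 further: 0% = plate median of compound wells and 100% = probe without SIAE protein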
# SIAE confirm – human SIAE inhibitors, retest, confirmation, biochemical, fluorescence polarization, FP-Rh probe, triplicate; shares compounds with SIAE inh; SIAE FP-Rh activity-based probe; inhibition, % at 9.66 µM; hit rate 13% among 2,300; AID 1117263, 2014;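 active means mean inhibition of the replicates above the hit cutoff set in the primary screen, cut at about 17% in these data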;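 further: 0% = SIAE with DMSO and probe and 100% = probe without SIAE; inhibitors lower polarization as more probe stays unbound to SIAE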
# The depositor's hits bear a star; . = no result given.
SMILES,PRMT1 FP inh,GASC-1 inh,HTRA1 inh,mABHD4 FP,SIAE inh,SIAE confirm
CCN(CC)C(=O)CC[C@H]1CC[C@]2(CCCN(Cc3nccs3)C2)O1,0,.,.,-2,7,.
O=C(NNc1c2ccccc2nc2ccccc12)c1cccc(O)c1,-1,5,18,20,18*,6
COc1ccc2[nH]c3c(N4CCC(O)(c5cccc(C(F)(F)F)c5)CC4)ncnc3c2c1,2,-8,-14,18,18*,15
CC(C)C[C@H](NC1(C(=O)NC2CCCCC2)CCN(C(=O)OC(C)(C)C)CC1)C(=O)NCCc1c[nH]c2ccccc12,4,.,.,7,8,.
CCOC(=O)[C@]12CCCC=C1N(CCCOC)C(=O)[C@@H]2CC(=O)N1CCCCC1,1,.,.,2,-3,.
O=C(/C=C/c1ccoc1)c1ccccc1O,2,-23,1,-1,-2,.
Nc1ccc(N=Nc2ccccc2)cc1[N+](=O)[O-],1,.,-3,12,18*,3
CCOC(=O)C1=NNC(C(=O)c2ccccc2)C1c1ccc(Cl)cc1 (stereo unspecified),6,11,-11,-10,-10,.
CCCCNC(=O)OCCCN1CCC2(CCC(c3ccccc3)CC2)C1 (stereo unspecified),4,.,.,-4,1,.
CCOc1ccc(NC(=O)Nc2ccc3c(c2)N(C)C(=O)CS3)cc1,-1,19,-4,2,18*,-1
COc1ccc(S[C@]2(C(=O)N3CCN(C(C)=O)CC3)CC(=O)N(C(=O)CCc3ccccc3)[C@@H]2c2ccc(OC)cc2)cc1,17,.,.,-15,0,.
CCOc1ccc(Cl)cc1/C=C1/C(=O)ON=C1C,0,1,1,5,18*,1
COc1cccc2c1O/C(=N\O)C(C(=O)Nc1ccc(C)cc1)C2 (stereo unspecified),-2,5,2,-6,21*,5
Cc1ccc2[nH]c3c(N4CCc5ccccc5C4)ncnc3c2c1,4,10,-27,29,23*,13
O=C(Nc1ccc(S(=O)(=O)N2CCOCC2)cc1)c1ccc2c(c1)S(=O)(=O)c1ccccc1C2=O,3,-17,0,0,-14,.
COc1ccc(CN(C)C(=O)[C@@H](Cc2ccccc2)NC(=O)[C@H]2O[C@@H](n3ccc(N)nc3=O)[C@H](O)[C@@H]2O)cc1OC,-2,.,.,-2,48*,53*
COc1ccc(C2CC(c3ccccc3)=NN2c2ccc(C(N)=O)cc2)cc1 (stereo unspecified),4,-3,2,7,8,.
COc1cccc(C(=O)N2CCC[C@@H]2C(=O)N2CCC[C@H]2C(=O)NCc2ccccc2)c1,-1,.,.,-5,-3,.
COc1ccccc1CNC(=O)N1CCN(Cc2nc3ccccc3c(=O)[nH]2)CC1,-1,.,.,-1,-2,.
CC(=O)c1cc(-c2ccc3c(c2)OCO3)c(=O)n2c1CCC2,-1,.,.,3,2,.
CCCC[C@H](C(=O)N(C)c1ccccc1)[C@@H](O)c1ccc(Cl)cc1,1,.,.,-6,3,.
COc1cc2[nH]c(=S)nc(NCCCOC(C)C)c2cc1OC,-2,5,3,3,24*,-4
Nc1[nH]n(-c2ccccc2)c(=O)c1N=Nc1ccccc1[N+](=O)[O-],-3,-4,19,13,3,.
CNc1nnc(CSc2nc(C)cc(C)n2)s1,0,4,5,5,27*,9
N#CCC[C@H]1CC[C@]2(CCCN(S(=O)(=O)c3ccccc3)C2)O1,1,.,.,-9,4,.
Cc1c(NC(=S)NC(=O)C(c2ccccc2)c2ccccc2)cccc1C(=O)O,-1,4,-1,4,17*,-4
